This is a sample that favours compounds with a hit; in the whole collection about 5.9% have one here.
Fibroblast inh = antiproliferative effect on LL 47 fibroblasts – human, LL 47 cells, CellTiter-Glo luminescence, primary screen; AID 719, 2007; viability, % at 10 µM; 1.1% of 85,000 active; LL 47 human lung fibroblast viability, ATP luminescence; stronger effect = lower value;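 active = viability at or below 50% in the single dose screen; inactive = viability above 50%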;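 also: compound exposure lasted 72 h before the ATP readout; 100% = median luminescence of untreated cell-only wells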
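Assay system: human lung fibroblast line LL 47, low passage. Input: 1,150 fibroblasts seeded per well. Times: overnight cell rest, 72 h compound treatment at 37 °C. Evaluation: % viability of median cell-only signal. Technique: luminescent ATP detection, CellTiter-Glo. Control set: cell-only wells, no compound.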
Jurkat viability = cytotoxicity toward Jurkat T cells, primary screen, cytotoxicity control, cell-based, Jurkat E6.1, 60K MLSMR library; 1.2% of 56,000 active; inhibition, % at 4 µM; AID 463, 2006; Jurkat E6.1 viability, ATP luminescence, 48 h;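 active = inhibition above the mean inhibition of all tested compounds plus 3 SD, cut at about 28% in these data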
HUVEC inhibit = inhibitors of HUVEC proliferation, primary screen, cell-based, 384-well; CellTiter-Glo luminescence, 72 h; stronger effect = lower value; viability, % at 10 µM (by protocol); 1.1% of 86,000 active; AID 648, 2007;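 active = viability at or below 30%; inactive = viability above 30%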;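 also: 100% = median luminescence of DMSO-only cell control wells on each plate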
MT1-MMP txn act = MT1-MMP promoter reporter activation – cell-based, luciferase luminescence, primary screen | HT1080 MT1-MMP promoter luciferase reporter, overnight; stronger effect = higher value | activation factor at 10 µM | 0.16% of 86,000 active;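 active = activation factor of at least 2 for MT1-MMP transcription at 10 µM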
H69AR inhibit = proliferation blockers of H69AR lung cancer cells, primary screen, cell-based, human, 86K library; H69AR lung tumor viability, ATP luminescence, 72 h; stronger effect = lower value; viability, % at 10 µM; 6% of 85,000 active;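 active = viability at or below 40%; inactive = viability above 40%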;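 also: multidrug resistant small cell line overexpressing MRP-1 efflux transporter; 100% = mean luminescence of untreated control wells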
Pyk2 oligo antag = antagonists of Pyk2 self-association, primary screen, Q293 cells, FERM NanoBiT luminescence, HTS | z-score (the deposit names both 25 µM and 10 µM) | Protein-tyrosine kinase 2-beta (Homo sapiens), Q14289 | stronger effect = lower value | 0.83% of 99,000 active;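 active = Z-score of -3 or lower, scaled per plate to the spread of control and sample wells; inactive = z-score above -3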;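 also: negative z-score means lost luminescence so less FERM oligomerization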
Target sequence (Q14289 whole entry, looked up): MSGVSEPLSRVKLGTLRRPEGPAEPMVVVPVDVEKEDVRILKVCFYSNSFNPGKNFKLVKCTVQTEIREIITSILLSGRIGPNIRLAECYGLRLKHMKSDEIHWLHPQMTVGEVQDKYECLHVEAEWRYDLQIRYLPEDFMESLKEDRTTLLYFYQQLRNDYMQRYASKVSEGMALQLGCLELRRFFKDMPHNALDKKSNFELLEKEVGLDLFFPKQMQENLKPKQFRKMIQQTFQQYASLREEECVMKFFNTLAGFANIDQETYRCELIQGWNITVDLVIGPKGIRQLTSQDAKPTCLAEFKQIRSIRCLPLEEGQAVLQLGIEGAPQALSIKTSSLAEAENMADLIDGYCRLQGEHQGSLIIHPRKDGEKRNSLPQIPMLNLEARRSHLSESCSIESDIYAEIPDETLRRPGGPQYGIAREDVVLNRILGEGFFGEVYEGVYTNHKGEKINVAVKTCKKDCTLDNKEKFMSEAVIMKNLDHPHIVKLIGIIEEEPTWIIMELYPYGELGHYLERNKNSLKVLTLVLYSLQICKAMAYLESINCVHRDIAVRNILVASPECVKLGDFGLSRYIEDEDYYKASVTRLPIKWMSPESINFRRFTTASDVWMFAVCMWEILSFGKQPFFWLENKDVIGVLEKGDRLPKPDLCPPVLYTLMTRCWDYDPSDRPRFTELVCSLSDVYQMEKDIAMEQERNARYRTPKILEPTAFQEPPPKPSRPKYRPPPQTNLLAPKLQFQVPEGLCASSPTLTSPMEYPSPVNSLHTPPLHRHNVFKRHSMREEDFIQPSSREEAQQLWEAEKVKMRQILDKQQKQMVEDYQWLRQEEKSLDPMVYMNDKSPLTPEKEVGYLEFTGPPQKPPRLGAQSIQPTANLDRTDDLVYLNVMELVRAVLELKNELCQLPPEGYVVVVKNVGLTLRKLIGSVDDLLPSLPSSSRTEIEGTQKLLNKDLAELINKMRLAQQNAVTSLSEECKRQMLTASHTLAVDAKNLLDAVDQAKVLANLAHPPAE
Numbers without * were called inactive; x = not tested or not shown.

SMILES | Fibroblast inh | Jurkat viability | HUVEC inhibit | MT1-MMP txn act | H69AR inhibit | Pyk2 oligo antag
COC(=O)c1ccccc1NC(=O)C1CC(=O)N(c2ccc(C)c(C)c2)C1 (centres undefined) | 102 | x | 95 | 1.2 | 32* | 0.76
CC1=C(C(=O)OC2CCCC2)C(c2ccc(C)o2)C2=C(CC(c3cccs3)CC2=O)N1 (centres undefined) | 85 | 8 | 93 | 1.3 | 35* | -1.5
Cc1ccc(C)c(C(=O)COC(=O)c2ccccc2N2C(=O)C3C4CCC(C4)C3C2=O)c1 (centres undefined) | x | x | x | x | x | -1.3
Cc1ccc(-c2cc(C(F)F)n3ncc(C(=O)Nc4ccc(S(=O)(=O)Nc5ccccc5C)cc4)c3n2)cc1 | x | x | x | x | x | -0.38
Cc1nn(-c2nc3ccccc3n2Cc2ccccc2)c2c1C(=O)CC(C)(C)C2 | 94 | 3 | 110 | 1.1 | 77 | -4*
O=C(NCCC(=O)N1CCNC1=O)OCc1ccccc1 | 101 | -1 | 91 | 1.1 | 105 | 0.2
CCCOc1nc(N)c(C#N)c(-c2ccccc2F)c1C#N | 88 | -5 | 104 | 1.2 | 55 | -3.1*
O=C(CSc1nc2c(c(=O)n1-c1ccc(Br)cc1)SCC2)Nc1nccs1 | 86 | 5 | 65 | 1.2 | 36* | -1.7
CCOC(=O)c1c(C)[nH]c(C(=O)COC(=O)c2ccccc2NC(=O)c2ccco2)c1C | 100 | -3 | 65 | 1.2 | 18* | -0.4
COc1ccc(-c2oc(NC(=O)CSc3ncn[nH]3)c(C#N)c2-c2ccc(OC)cc2)cc1 | 90 | x | 70 | 1.1 | 29* | -4*
O=C(NCc1cccnc1)c1noc2c1CCCC2 | 100 | 6 | 102 | 1.2 | 102 | -0.66
Clc1ccc(Sc2cc(Cl)c(-c3ccccc3)nn2)cc1 | x | x | x | x | x | -3.4*
COc1cccc(C2=CC(c3ccc(OC)c(OC)c3OC)n3nnnc3N2)c1 (centres undefined) | 79 | 23 | 85 | 1.2 | 7.6* | 1.5
O=c1cc(Nc2ccc3c(c2)OCCO3)[nH]c(=O)n1-c1ccc(Cl)cc1 | 90 | 10 | 74 | 1.1 | 8.8* | x
Cc1c(C(=O)/C=C/c2cccs2)oc2ccc(F)cc12 | 89 | x | 85 | 1.6 | 21* | 0.12
COc1ccccc1OCC(=O)Nc1oc(-c2ccccc2)c(-c2ccccc2)c1C#N | 100 | -6 | 81 | 1.1 | 106 | -3.7*
COc1ccc(NC(=O)Cn2nnc(-c3ccccc3NS(=O)(=O)c3ccc(OC)cc3)n2)cc1 | x | x | x | x | x | 1.8
O=c1cc(NCc2ccco2)c2ccccc2o1 | 98 | x | 97 | 1.2 | 91 | -0.48
O=[N+]([O-])c1cc(S(=O)(=O)C(F)(F)F)ccc1Sc1nc2ccccc2[nH]1 | 12* | x | 18* | 1.2 | 1.7* | 1.5
Cc1ccc(Cc2c(C)nc3nc(SCC(=O)NCc4ccco4)nn3c2C)cc1 | x | x | x | 0.6 | x | 0.04
COc1ccc(N(CC(O)Cn2c3ccccc3c3ccccc32)S(=O)(=O)c2ccccc2)cc1 (centres undefined) | x | x | x | x | x | -1.1
CCOc1ccccc1NC(=O)Cn1nnc(C(=O)NCc2ccco2)c1N | 55 | 98* | 51 | 0.5 | 26* | 0.36
CCOC(=O)NCc1ccc(S(=O)(=O)Nc2c(C)cccc2C)cc1 | 94 | x | 96 | 1.1 | 100 | 0.36
CN1Cc2cc(C(=O)c3ccccc3O)cnc2NC1=O | 84 | x | 90 | 1.3 | 25* | -0.98
CC(=O)c1sc(N2C(=O)c3oc4ccccc4c(=O)c3C2c2ccc(C)o2)nc1C (centres undefined) | 87 | 8 | 101 | 1.7 | 9.4* | x
SMILES | Fibroblast inh | Jurkat viability | HUVEC inhibit | MT1-MMP txn act | H69AR inhibit | Pyk2 oligo antag
COC(=O)c1ccc(Oc2nc(Nc3ccc(C)c(C)c3)nc(N(C)C)n2)cc1 | 89 | x | 95 | 1.1 | 71 | -1.2
Cc1cc(C)nc(-n2c(Nc3ccccc3)cc(=O)c3c(C)n(-c4ccccc4)c(=O)nc32)n1 | 108 | -7 | 109 | 1.2 | 86 | x
COc1ccc(N(Cc2ccccc2)S(=O)(=O)c2cccc(C(=O)NC3=NCCS3)c2)cc1 | 100 | x | 78 | 1 | 70 | -3.3*
Nc1ccc(S(=O)(=O)N2CCCc3ccccc32)cc1 | 90 | 2 | 90 | 1.1 | 58 | x
CCOC(=O)N1CCC(N2CCN(S(=O)(=O)c3ccc(NC(C)=O)cc3)CC2)CC1 | 97 | x | 109 | 1 | 86 | 1.1
Nc1c(-c2ccccc2)nc(Cl)nc1-c1ccccc1 | x | x | x | x | x | 0.3
O=C(NCc1nc2ccccc2[nH]1)c1cccs1 | 109 | -4 | 108 | 1.4 | 98 | x
CCc1ccc(CCC(=O)Nc2sc3c(c2C#N)CCCC3)o1 | 58 | 89* | 34 | x | 33* | 0.97
O=C(Nc1nc2c(s1)COc1ccccc1-2)c1cccs1 | 89 | 10 | 67 | 1.5 | 71 | x
COC(=O)c1sccc1NC(=O)c1ccc2c(c1)OCO2 | 29* | x | 64 | x | 39* | -1.5
CCC(C)(C)n1nnnc1C(c1ccc(O)c(OC)c1)N1CCc2ccccc2C1 (centres undefined) | 87 | x | 94 | 1.2 | 34* | -0.51
O=C(NC1CCCC1)C(c1ccccc1)N(Cc1ccc2c(c1)OCO2)C(=O)Cc1cccs1 (centres undefined) | 94 | x | 75 | 1.1 | 46 | -3.1*
COc1cccc(-c2nc(CS(=O)CC(=O)NCc3ccccc3Cl)c(C)o2)c1 (centres undefined) | 93 | 3 | 79 | 1.1 | 91 | x
Cc1nn(-c2ccccc2)c(C)c1/C=N/n1c(-c2ccc(C(C)(C)C)cc2)n[nH]c1=S | x | x | x | x | x | -3.9*
CC1=CCC2C(=O)N(c3nc(C)cc(C)n3)C(=O)C2C1 (centres undefined) | 94 | -3 | 106 | 1 | 89 | -0.88
COc1ccc(NC(=O)c2cc3c(-c4ccc(OC)c(OC)c4)nn(C)c3s2)cc1OC | 78 | x | 54 | 1.1 | 9.7* | -3*
Cc1ccc2nsnc2c1S(=O)(=O)N(Cc1cc2cccc(C)c2[nH]c1=O)CC1CCCO1 (centres undefined) | 90 | 1 | 60 | 1.1 | 10* | -0.56
CCc1nc(N)c(C#N)c(-c2cccc3ccccc23)c1C | 95 | x | 98 | 1 | 101 | -0.55
O=c1c2ccccc2nc(-c2cccs2)n1-c1ccc2ccccc2c1 | x | x | x | x | x | -0.55
C[C@@H]1C=C[C@](Cc2ccccc2)(C(=O)NCCCNc2ncc(C(F)(F)F)cc2Cl)N1C(=O)c1ccccc1 | x | x | x | 1.4 | x | x
CNC(=O)C1CC(=O)N(Cc2ccc3c(c2)OCO3)C(=Nc2ccc(OC)cc2)S1 (centres undefined) | 99 | 5 | 92 | x | 80 | -0.95
CSc1ncc(Cl)c(C(=O)C(C#N)c2nc3c(C)cc(C)cc3c(=O)[nH]2)n1 (centres undefined) | 95 | 5 | 52 | 1.1 | 86 | -3*
O=C(OCC(=O)c1c[nH]c2ccccc12)c1ccco1 | 92 | -10 | 94 | 1.7 | 91 | 0.17
